Test results from ChEMBL document CHEMBL4017487, “Design and Synthesis of γ- and δ-Lactam M1 Positive Allosteric Modulators (PAMs): Convulsion and Cholinergic Toxicity of an M1-Selective PAM with Weak Agonist Activity” (J Med Chem, 2017).

Experiments:
[1] = target: T1, Muscarinic acetylcholine receptor M1 (Homo sapiens, UniProt P11229); assay: Positive allosteric modulation of human muscarinic acetylcholine receptor M1 expressed in CHO cells assessed as increase in acetylcholine-induced calcium mobilization by measuring functional co-operativity with acetylcholine preincubated for 10 mins followed by acetylcholine addition by Fluo-8-AM dye based FLIPR assay; assay type: ADME, cell-based
T1 sequence (P11229 whole entry): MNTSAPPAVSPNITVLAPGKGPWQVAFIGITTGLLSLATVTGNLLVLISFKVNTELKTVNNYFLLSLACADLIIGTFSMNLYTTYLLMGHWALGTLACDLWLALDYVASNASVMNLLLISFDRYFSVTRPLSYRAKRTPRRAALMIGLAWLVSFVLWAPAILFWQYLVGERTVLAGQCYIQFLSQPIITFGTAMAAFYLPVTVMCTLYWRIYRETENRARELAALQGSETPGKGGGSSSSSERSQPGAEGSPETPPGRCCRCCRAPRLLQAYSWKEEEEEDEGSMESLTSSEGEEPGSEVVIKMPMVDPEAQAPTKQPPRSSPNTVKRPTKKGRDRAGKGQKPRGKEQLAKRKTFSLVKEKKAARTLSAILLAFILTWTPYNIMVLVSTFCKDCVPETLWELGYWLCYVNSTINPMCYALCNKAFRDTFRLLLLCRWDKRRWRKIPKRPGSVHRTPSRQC
Method in brief: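 In FLIPR calcium-mobilization data, ACh concentration–response curves with and without test compound were fitted with the Black/Leff operational model. α gives the change in receptor affinity for ACh, and β gives the change in efficacy, the functional cooperativity.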

Brain [2] = assay: Unbound brain concentration in scopolamine-induced memory impairment Wistar rat model at 1 mg/kg, sc measured after 1.25 hrs by LC-MS/MS analysis; assay type: ADME, organism-based; conditions: in vivo
[3] = (§1) Ratio of unbound Cmax in dog brain assessed as convulsions at 15 mg/kg, po administered as single dose to unbound brain concentration for agonist activity at muscarinic acetylcholine receptor M1 in C57BL/6 mouse assessed as required to show 2 fold increase in IP1 accumulation in striatum at 1 to 10 mg/kg, sc; assay type: organism-based
[4] = Unbound plasma concentration in rat at 2 mg/kg, po or 0.5 mg/kg, iv administered as single bolus dose; assay type: ADME, organism-based
Method in brief: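 Rat PK: IV bolus given as a solution, 0.5 mg/kg in 20% HPBCD; oral dose given as a suspension, 2 mg/kg in 0.5% methylcellulose. Fraction unbound in plasma determined.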

[5] = (§2) Agonist activity at muscarinic acetylcholine receptor M1 in Hartley guinea pig ileum longitudinal muscle myenteric plexus assessed as tissue contraction after 10 mins; conditions: Cavia porcellus
Cavia porcellus = organism: Cavia porcellus; assay: as §2
Canis familiaris [6] = assay: Unbound AUC (0 to 24 hrs) in dog plasma at 5 mg/kg, po administered as single dose using hydroxypropyl cellulose/docusate sodium formulation; assay type: ADME, organism-based, Canis lupus familiaris; conditions: in vivo
Method in brief: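 Dogs given a single oral 5 mg/kg dose as a nanosuspension (hydroxypropyl cellulose SL, 0.05% docusate sodium in purified water), 1/sex. Unbound plasma Cmax and AUC determined, with clinical signs monitored at approximate hours postdose.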

Canis familiaris [7] = assay: Unbound Cmax in dog plasma at 5 mg/kg, po administered as single dose using spray dried dispersion formulation; assay type: ADME, organism-based, Canis lupus familiaris; conditions: in vivo
Canis familiaris [8] = assay: Cholinergic toxicity in dog assessed as emesis at 5 mg/kg, po administered as single dose using spray dried dispersion formulation after 1 to 4 hrs; assay type: organism-based, Canis lupus familiaris; conditions: in vivo
Method in brief: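 Dog single oral dose escalation: 1/sex at 5 mg/kg for each formulation; 1 female at 15 mg/kg. Spray-dried dispersion: 23% drug loading with 0.5% methylcellulose and 100 mM citrate buffer. Clinical signs timed in approximate hours postdose; unbound plasma Cmax.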

[9] = as §1, with “rat” for “dog”, “45” for “15”; assay type: organism-based
Brain [10] = assay: Unbound brain concentration in amphetamine-induced hyperlocomotion C57BL/6 mouse at 1 mg/kg, sc measured after 1 hr by LC-MS/MS analysis; assay type: ADME, organism-based; conditions: in vivo
Method in brief: (§3)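 Satellite group of C57BL/6 mice from the amphetamine-stimulated locomotor study, N = 2/dose at 0.32, 1 and 3.2 mg/kg. Dosed sc as a solution in 10/90 Cremophor/water. Unbound plasma and brain concentrations measured at T = 1 h.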

[11] = target: Muscarinic acetylcholine receptor M3 (Homo sapiens, UniProt P20309); assay: Agonist activity at human muscarinic acetylcholine receptor M3 expressed in CHO cells assessed as increase in calcium mobilization incubated for 10 mins by Fluo-8-AM dye based FLIPR assay; assay type: cell-based
Muscarinic acetylcholine receptor M3, sequence (P20309 whole entry): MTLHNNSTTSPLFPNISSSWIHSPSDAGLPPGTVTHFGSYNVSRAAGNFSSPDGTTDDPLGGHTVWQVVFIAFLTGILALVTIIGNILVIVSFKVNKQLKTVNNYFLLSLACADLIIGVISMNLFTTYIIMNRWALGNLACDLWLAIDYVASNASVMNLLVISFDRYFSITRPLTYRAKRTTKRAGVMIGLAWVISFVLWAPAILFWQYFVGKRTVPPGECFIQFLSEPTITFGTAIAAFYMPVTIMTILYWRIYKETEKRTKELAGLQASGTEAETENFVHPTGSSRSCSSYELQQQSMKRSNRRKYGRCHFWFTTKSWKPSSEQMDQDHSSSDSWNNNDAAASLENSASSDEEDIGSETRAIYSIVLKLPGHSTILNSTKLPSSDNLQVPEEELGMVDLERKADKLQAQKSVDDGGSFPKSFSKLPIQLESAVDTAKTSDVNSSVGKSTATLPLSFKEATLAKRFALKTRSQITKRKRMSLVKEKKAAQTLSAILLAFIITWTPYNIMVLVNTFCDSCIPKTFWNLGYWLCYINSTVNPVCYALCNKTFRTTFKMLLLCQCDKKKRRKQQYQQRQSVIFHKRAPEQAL
Method in brief: (§4)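 Recombinant functional human M2–M5 assays, each run in agonist and PAM modes at concentrations up to 10 μM.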

[12] = target: T2, Muscarinic acetylcholine receptor M2 (Homo sapiens, UniProt P08172); assay: Positive allosteric modulation of human muscarinic acetylcholine receptor M2 expressed in CHO cells assessed as increase in acetylcholine-induced cAMP accumulation up to 10 uM after 2 hrs by cAMP-Glo assay; assay type: cell-based; method in brief: as §4
T2 sequence (P08172 whole entry): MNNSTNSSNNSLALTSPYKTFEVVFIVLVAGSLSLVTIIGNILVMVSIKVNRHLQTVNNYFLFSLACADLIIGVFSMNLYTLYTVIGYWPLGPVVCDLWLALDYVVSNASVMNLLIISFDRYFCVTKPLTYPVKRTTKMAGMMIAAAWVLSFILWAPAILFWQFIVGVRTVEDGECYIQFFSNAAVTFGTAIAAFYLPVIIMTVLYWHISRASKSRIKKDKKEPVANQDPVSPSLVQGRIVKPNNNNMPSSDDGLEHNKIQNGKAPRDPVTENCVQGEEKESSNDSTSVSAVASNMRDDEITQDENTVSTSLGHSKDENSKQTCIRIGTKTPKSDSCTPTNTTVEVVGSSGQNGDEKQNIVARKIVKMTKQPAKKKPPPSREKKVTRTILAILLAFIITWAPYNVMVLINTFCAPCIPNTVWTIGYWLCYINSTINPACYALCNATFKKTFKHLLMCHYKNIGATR

[13] = Positive allosteric modulation of muscarinic acetylcholine receptor M1 in Hartley guinea pig ileum longitudinal muscle myenteric plexus assessed as increase in acetylcholine-induced tissue contraction after 10 mins in presence of donepezil; conditions: Cavia porcellus
[14] = Ratio of AUC in iv or po dosed mouse brain to plasma; assay type: ADME, organism-based; conditions: read-out: Ratio AUC
Method in brief: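 Brain/plasma ratio computed from AUC of total drug in brain and total drug in plasma.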

Plasma = assay: Unbound plasma concentration in amphetamine-induced hyperlocomotion C57BL/6 mouse at 0.3 mg/kg, sc measured after 1 hr by LC-MS/MS analysis; assay type: ADME, organism-based; conditions: in vivo; method in brief: as §3
Canis familiaris [15] = assay: Unbound Cmax in dog plasma at 15 mg/kg, po administered as single dose using spray dried dispersion formulation; assay type: ADME, organism-based, Canis lupus familiaris; conditions: in vivo
[16] = Clearance in dog at 0.1 mg/kg, iv administered as single bolus dose; assay type: ADME, organism-based, Canis lupus familiaris; conditions: in vivo
Rattus norvegicus [17] = assay: Unbound Cmax in rat plasma at 1 mg/kg, po administered as single dose; assay type: ADME, organism-based; conditions: in vivo
Method in brief: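 Rats (3/sex/dose) dosed orally once, 1 or 5 mg/kg as a 0.5% methylcellulose suspension.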

MDR1 = assay: Efflux ratio of permeability from basolateral to apical side over apical to basolateral side in MDCK1 cells expressing MDR1; assay type: ADME, cell-based, Canis lupus familiaris; conditions: dog, MDCK-MDR1
Method in brief: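 MDCKI-MDR1 cells (MDCK epithelial line transfected with MDR1/P-gp; from the NIH). Permeability measured as a rate in 10−6 cm/s in both directions; value is the BA/AB ratio.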

Rattus norvegicus [18] = assay: Toxicity in rat assessed as unbound brain concentration at 45 mg/kg, po administered as single dose; assay type: organism-based; conditions: in vivo

Cc1cc2c(cc1Cc1ccc(-c3cocn3)cc1)C(=O)N([C@H]1CCOC[C@@H]1O)C2
log(activity) [1]: 2.3 | Drug uptake(free) (Brain [2]): 13 nM | selectivity ratio [3]: 15 | fraction unbound [4]: 0.035 | EC50 [5]: 92 nM | Activity (Cavia porcellus): Dose-dependent effect | fAUC (Canis familiaris [6]): 3.37 µM·h | fCmax (Canis familiaris [7]): 446 nM | Activity (Canis familiaris [8]): Toxic | selectivity ratio [9]: 20 | Drug uptake(free) (Brain [10]): 14 nM | EC50 [11]: > 10000 nM | Activity [12]: Not Active | EC50 [13]: 46 nM | Kp [14]: 0.1 | Cp(f) (Plasma): 7.3 nM | fCmax (Canis familiaris [15]): 1067 nM | clearance [16]: 1.7 mL/min/kg | fCmax (Rattus norvegicus [17]): 73 nM | efflux ratio (MDR1): 11 | Drug uptake(free) (Rattus norvegicus [18]): 460 to 760 nM
